# Assay results reported in ChEMBL document CHEMBL3616459, “Antimicrobial peptides with potential for biofilm eradication: synthesis and structure activity relationship studies of battacin peptides” (J Med Chem, 2015).
# Positions of bridges follow the written chain, without caps; N, C: chain ends. Non-standard residues stand in square brackets, D forms with d. Residues, ends and D or L forms follow the SMILES beside them. *: point of attachment. Myristoyl = CCCCCCCCCCCCCC(=O)*; X1 = CC(C)=CCC/C(C)=C/C(=O)*; dDab = NCC[C@@H](N)C(=O)O; X2 = CCC(C)CCC(O)CC(=O)*; Dab = NCC[C@H](N)C(=O)O
# What was measured:
# Escherichia coli = test: Antimicrobial activity against Escherichia coli after 24 hrs by spectrophotometry; format: functional
# How it was run: (§1)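 Broth microdilution in Luria broth. Overnight culture from a single colony, grown at 28 °C (Ea1501, Psa) or 37 °C (E. coli, S. aureus), adjusted to OD600 0.6. Peptide dissolved in LB with 0.5% acetic acid as a dilution series; 50 μL peptide plus 50 μL culture per well, triplicates.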
# [1] = Antimicrobial activity against Pseudomonas syringae pv. actinidiae 16027 after 24 hrs by spectrophotometry; format: functional; conditions: Pseudomonas syringae, 16027, 24 h; how it was run: as §1
# Staphylococcus aureus = test: Antimicrobial activity against Staphylococcus aureus after 24 hrs by spectrophotometry; format: functional; how it was run: as §1
# Pseudomonas aeruginosa = test: Antimicrobial activity against Pseudomonas aeruginosa after 24 hrs by spectrophotometry; format: functional
# Erwinia amylovora [2] = test: Antimicrobial activity against streptomycin-resistant Erwinia amylovora after 24 hrs by spectrophotometry; format: functional
# How it was run: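 Broth microdilution in Luria broth; overnight culture grown at 28 °C, adjusted to OD600 0.6, mixed 1:1 with a dilution series of peptide prepared in LB containing 0.5% acetic acid. Three replicates per concentration.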
# Erwinia amylovora [3] = test: Antimicrobial activity against Erwinia amylovora 1501 after 24 hrs by spectrophotometry; format: functional; conditions: Erwinia amylovora, 1501, 24 h; how it was run: as §1
# [4] = Hemolytic activity in mouse erythrocytes at 100 uM to 1 mM after 1 hr by spectrophotometry; format: ADME, cell-based, Erythrocyte; conditions: read-out: Activity
# How it was run: (§2)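 100 μL peptide (1 μM–1 mM in Tris buffer) plus 100 μL cells, incubated 1 h at 37 °C, triplicates. After centrifugation, supernatant A540 read. Percent hemolysis calculated relative to buffer (0%) and 0.1% Triton X-100 (100%) controls.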
# [5] = Hemolytic activity in mouse erythrocytes at 100 uM after 1 hr by spectrophotometry; format: ADME, cell-based, Erythrocyte; conditions: read-out: Activity; how it was run: as §2
Molecule,MIC (Escherichia coli) [µM],MIC [1] [µM],MIC (Staphylococcus aureus) [µM],MIC (Pseudomonas aeruginosa) [µM],MIC (Erwinia amylovora [2]) [µM],MIC (Erwinia amylovora [3]) [µM],"hemolysis at 1 h, 100 µM [4] [%]","hemolysis at 1 h, 100 µM [5] [%]"
CCC(C)CCC(=O)N[C@H](CCN)C(=O)N[C@@H](CCN)C(=O)N[C@@H](CCN)C(=O)N[C@@H](CC(C)C)C(=O)N[C@H](Cc1ccccc1)C(=O)N[C@@H](C)C(=O)N[C@@H](CCN)C(=O)N[C@@H](CC(C)C)C(=O)O (some centres undefined),100,100,500,50,–,–,–,–
CCCCCCCCCCCCCC(=O)N[C@H](CCCCN)C(=O)N[C@@H](CCCCN)C(=O)N[C@@H](CCCCN)C(=O)N[C@@H](CC(C)C)C(=O)N[C@H](Cc1ccccc1)C(=O)N[C@@H](CCCCN)C(=O)N[C@@H](CCCCN)C(=O)N[C@@H](CC(C)C)C(N)=O (Myristoyl-[dK]KKL[dF]KKL-NH2),12,12,1,12,12,12,–,–
CCC(C)CCC(=O)N[C@H](CCN)C(=O)N[C@@H](CCN)C(=O)N[C@@H](CCN)C(=O)N[C@@H](CC(C)C)C(=O)N[C@H](Cc1ccccc1)C(=O)N[C@@H](CCN)C(=O)N[C@@H](C)C(=O)N[C@@H](CC(C)C)C(=O)O (some centres undefined),5,2.5,5,5,–,–,–,–
GENTAMICIN,–,–,2.5,< 1,–,–,–,–
CCC(C)CCC(=O)N[C@@H](C)C(=O)N[C@@H](CCN)C(=O)N[C@@H](CCN)C(=O)N[C@@H](CC(C)C)C(=O)N[C@H](Cc1ccccc1)C(=O)N[C@@H](CCN)C(=O)N[C@@H](CCN)C(=O)N[C@@H](CC(C)C)C(=O)O (some centres undefined),500,100,> 1000,25,–,–,–,–
CC(C)C[C@H](NC(=O)[C@H](CCN)NC(=O)[C@H](CCN)NC(=O)[C@@H](Cc1ccccc1)NC(=O)[C@H](CC(C)C)NC(=O)[C@H](CCN)NC(=O)[C@H](CCN)NC(=O)[C@H](N)CCN)C(N)=O (H-[dDab][Dab][Dab]L[dF][Dab][Dab]L-NH2),100,5,> 1000,2.5,–,–,–,–
CCCCCCCCCCCCCC(=O)N[C@H](CCCCN)C(=O)N[C@H]1CCCCNC(=O)[C@H](CC(C)C)NC(=O)[C@H](CCCCN)NC(=O)[C@H](CCCCN)NC(=O)[C@@H](Cc2ccccc2)NC(=O)[C@H](CC(C)C)NC(=O)[C@H](CCCCN)NC1=O,81,12,81,409,20,81,–,–
CC(C)=CCC/C(C)=C/C(=O)N[C@H](CCN)C(=O)N[C@@H](CCN)C(=O)N[C@@H](CCN)C(=O)N[C@@H](CC(C)C)C(=O)N[C@H](Cc1ccccc1)C(=O)N[C@@H](CCN)C(=O)N[C@@H](CCN)C(=O)N[C@@H](CC(C)C)C(N)=O (X1-[dDab][Dab][Dab]L[dF][Dab][Dab]L-NH2),24,14,48,48,48,24,–,–
CCC(C)CCC(=O)N[C@H](CCN)C(=O)N[C@H]1CCNC(=O)[C@H](CC(C)C)NC(=O)[C@H](CCN)NC(=O)[C@H](CCN)NC(=O)[C@@H](Cc2ccccc2)NC(=O)[C@H](CC(C)C)NC(=O)[C@H](CCN)NC1=O (some centres undefined),15,5,101,2.5,25,15,2.02,–
CCC(C)CCC(=O)N[C@H](CCN)C(=O)N[C@@H](CCN)C(=O)N[C@@H](CCN)C(=O)N[C@@H](CC(C)C)C(=O)N[C@@H](C)C(=O)N[C@@H](CCN)C(=O)N[C@@H](CCN)C(=O)N[C@@H](CC(C)C)C(=O)O (some centres undefined),25,> 1000,25,> 1000,–,–,–,–
CC(C)C[C@@H]1NC(=O)[C@H](CCN)NC(=O)[C@H](CCN)NC(=O)[C@@H](Cc2ccccc2)NC(=O)[C@H](CC(C)C)NC(=O)[C@H](CCN)NC(=O)[C@@H](NC(=O)[C@@H](CCN)NC(=O)OCC2c3ccccc3-c3ccccc32)CCNC1=O,19,19,2,2,32,19,–,41
CC(C)CCCC(=O)N[C@H](CCN)C(=O)N[C@@H](CCN)C(=O)N[C@@H](CC(C)C)C(=O)N[C@H](Cc1ccccc1)C(=O)N[C@@H](CCN)C(N)=O,10,1,2.5,1,–,–,1.14,–
CCCCCCCCCCCCCC(=O)N[C@H](CCN)C(=O)N[C@H]1CCNC(=O)[C@H](CC(C)C)NC(=O)[C@H](CCN)NC(=O)[C@H](CCN)NC(=O)[C@@H](Cc2ccccc2)NC(=O)[C@H](CC(C)C)NC(=O)[C@H](CCN)NC1=O,92,46,92,92,23,92,–,–
CCC(C)CCC(=O)N[C@H](CCN)C(=O)N[C@@H](CCN)C(=O)N[C@@H](CCN)C(=O)N[C@@H](CC(C)C)C(=O)N[C@H](Cc1ccccc1)C(=O)N[C@@H](CCN)C(=O)N[C@@H](CCN)C(=O)N[C@@H](C)C(=O)O (some centres undefined),15,10,5,5,–,–,–,–
CCC(C)CCC(=O)N[C@H](CCN)C(=O)N[C@@H](CCN)C(=O)N[C@@H](C)C(=O)N[C@@H](CC(C)C)C(=O)N[C@H](Cc1ccccc1)C(=O)N[C@@H](CCN)C(=O)N[C@@H](CCN)C(=O)N[C@@H](CC(C)C)C(=O)O (some centres undefined),25,25,25,10,–,–,–,–
CCC(C)CCC(=O)N[C@H](CCN)C(=O)N[C@@H](C)C(=O)N[C@@H](CCN)C(=O)N[C@@H](CC(C)C)C(=O)N[C@H](Cc1ccccc1)C(=O)N[C@@H](CCN)C(=O)N[C@@H](CCN)C(=O)N[C@@H](CC(C)C)C(=O)O (some centres undefined),25,2.5,2.5,2.5,–,–,–,–
CCC(C)CCC(=O)N[C@H](CCN)C(=O)N[C@@H](CCN)C(=O)N[C@@H](CCN)C(=O)N[C@@H](C)C(=O)N[C@H](Cc1ccccc1)C(=O)N[C@@H](CCN)C(=O)N[C@@H](CCN)C(=O)N[C@@H](CC(C)C)C(=O)O (some centres undefined),500,> 1000,> 1000,> 1000,–,–,–,–
CN[C@@H]1[C@H](O[C@H]2[C@H](O[C@H]3[C@H](O)[C@@H](O)[C@H](N=C(N)N)[C@@H](O)[C@@H]3N=C(N)N)O[C@@H](C)[C@]2(O)C=O)O[C@@H](CO)[C@H](O)[C@H]1O [STREPTOMYCIN],1,1,–,–,500,1,–,–
CC(C)=CCC/C(C)=C/C(=O)N[C@H](CCN)C(=O)N[C@H]1CCNC(=O)[C@H](CC(C)C)NC(=O)[C@H](CCN)NC(=O)[C@H](CCN)NC(=O)[C@@H](Cc2ccccc2)NC(=O)[C@H](CC(C)C)NC(=O)[C@H](CCN)NC1=O,98,49,98,10,488,98,–,–
CCC(C)CCC(O)CC(=O)N[C@H](CCN)C(=O)N[C@H]1CCNC(=O)[C@H](CC(C)C)NC(=O)[C@H](CCN)NC(=O)[C@H](CCN)NC(=O)[C@@H](Cc2ccccc2)NC(=O)[C@H](CC(C)C)NC(=O)[C@H](CCN)NC1=O (some centres undefined) (X2-[dDab][Dab][Dab]L[dF][Dab][Dab]L; lactam 2-C),10,5,> 50,5,24,24,–,–
CCCCCCCCCCCCCC(=O)N[C@H](CCN)C(=O)N[C@@H](CCN)C(=O)N[C@@H](CCN)C(=O)N[C@@H](CC(C)C)C(=O)N[C@H](Cc1ccccc1)C(=O)N[C@@H](CCN)C(=O)N[C@@H](CCN)C(=O)N[C@@H](CC(C)C)C(N)=O (Myristoyl-[dDab][Dab][Dab]L[dF][Dab][Dab]L-NH2),5,14,5,14,14,9,76.9,–
